Laboratory results published in ChEMBL document CHEMBL2169822, “Discovery and optimization of 1,3,4-trisubstituted-pyrazolone derivatives as novel, potent, and nonsteroidal farnesoid X receptor (FXR) selective antagonists” (J Med Chem, 2012).
Activity calls are given as the source filed them. The rule behind the calls is not given here.

What was measured:
[1] = test system: Mus musculus; assay: Reduction of hepatic triglyceride level in cholesterol-fed C57BL/6 mouse administered orally after 10 days; assay type: functional, organism-based
Outline: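 Male C57BL/6 mice, 8–12 weeks old, were randomized into five groups of nine. Control mice had ground chow; the other groups had chow with 2% cholesterol. Compound (50 or 100 mg/kg) or reference (100 mg/kg) was suspended in 0.5% CMC-Na and given by oral gavage; control and vehicle mice got 0.5% CMC-Na. Serum and hepatic triglyceride and total cholesterol were measured.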

[2] = target: T1, Peroxisome proliferator-activated receptor delta (Homo sapiens) (UniProt Q03181); assay: Agonist activity at recombinant PPARdelta LBD expressed in HEK293T cells co-expressing GAL4 DBD at 20 uM by transactivation assay; assay type: functional, cell-based; conditions: HEK-293T
T1 sequence (whole entry): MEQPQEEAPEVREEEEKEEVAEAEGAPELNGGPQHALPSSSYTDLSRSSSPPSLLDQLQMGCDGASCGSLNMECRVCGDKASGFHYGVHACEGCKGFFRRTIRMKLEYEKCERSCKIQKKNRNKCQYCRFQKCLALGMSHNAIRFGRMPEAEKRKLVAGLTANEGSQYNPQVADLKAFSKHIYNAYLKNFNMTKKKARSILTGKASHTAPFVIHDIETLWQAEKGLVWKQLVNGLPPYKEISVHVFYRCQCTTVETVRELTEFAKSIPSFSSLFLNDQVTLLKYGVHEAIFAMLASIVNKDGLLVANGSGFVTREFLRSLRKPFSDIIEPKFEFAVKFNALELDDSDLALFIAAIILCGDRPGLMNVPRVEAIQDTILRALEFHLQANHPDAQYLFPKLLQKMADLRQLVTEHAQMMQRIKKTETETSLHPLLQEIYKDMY
Outline: (§1)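 One-hybrid assay in HEK293T cells cotransfected with a Gal4 DBD–NR-LBD fusion (RXRα, LXRα, GR, PR, PPARδ or PPARγ) plus UAS-TK-Luc reporter. Compound was 20 μM, given alone or with agonist: 9cRA 0.1 μM (RXRα), TO901317 0.5 μM (LXRα), dexamethasone 50 nM (GR), progesterone 100 nM (PR), GW1516 10 μM (PPARδ), rosiglitazone 10 μM (PPARγ). Luciferase read-out; three independent experiments.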

[3] = target: T2, Bile acid receptor (Homo sapiens) (UniProt Q96RI1); assay: Antagonist activity at human FXR in human HepG2 cells assessed as reduction in cholesterol level after 24 hrs; assay type: functional, cell-based
T2 sequence (whole entry): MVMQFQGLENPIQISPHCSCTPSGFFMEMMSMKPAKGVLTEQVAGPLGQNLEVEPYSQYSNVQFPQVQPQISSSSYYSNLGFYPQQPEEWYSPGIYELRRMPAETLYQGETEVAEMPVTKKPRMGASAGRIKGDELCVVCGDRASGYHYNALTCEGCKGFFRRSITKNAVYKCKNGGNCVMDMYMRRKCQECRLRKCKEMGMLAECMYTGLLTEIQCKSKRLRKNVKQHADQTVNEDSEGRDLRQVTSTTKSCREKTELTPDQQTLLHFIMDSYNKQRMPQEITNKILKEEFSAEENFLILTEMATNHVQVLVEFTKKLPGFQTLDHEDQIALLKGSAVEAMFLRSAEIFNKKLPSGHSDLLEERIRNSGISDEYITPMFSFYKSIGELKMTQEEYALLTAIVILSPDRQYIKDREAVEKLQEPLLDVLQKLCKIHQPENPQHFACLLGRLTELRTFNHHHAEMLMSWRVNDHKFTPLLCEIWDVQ
Outline: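 HepG2 cells were serum-starved overnight in FBS-free DMEM, then given DMSO or compound for 24 h in serum-free DMEM. Cells were lysed in RIPA buffer, sonicated on ice and centrifuged at 12000 rpm, 4 °C. Triglyceride and total cholesterol in the cleared lysate were measured by kits, with total protein by BCA. At least three experiments.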

[4] = target: T3, Glucocorticoid receptor (Homo sapiens) (UniProt P04150); assay: Antagonist activity at recombinant GR LBD expressed in HEK293T cells co-expressing GAL4 DBD assessed as inhibition of dexamethasone-induced transactivation at 20 uM by luciferase reporter gene assay; assay type: functional, cell-based; conditions: HEK-293T; outline: as §1
T3 sequence (whole entry): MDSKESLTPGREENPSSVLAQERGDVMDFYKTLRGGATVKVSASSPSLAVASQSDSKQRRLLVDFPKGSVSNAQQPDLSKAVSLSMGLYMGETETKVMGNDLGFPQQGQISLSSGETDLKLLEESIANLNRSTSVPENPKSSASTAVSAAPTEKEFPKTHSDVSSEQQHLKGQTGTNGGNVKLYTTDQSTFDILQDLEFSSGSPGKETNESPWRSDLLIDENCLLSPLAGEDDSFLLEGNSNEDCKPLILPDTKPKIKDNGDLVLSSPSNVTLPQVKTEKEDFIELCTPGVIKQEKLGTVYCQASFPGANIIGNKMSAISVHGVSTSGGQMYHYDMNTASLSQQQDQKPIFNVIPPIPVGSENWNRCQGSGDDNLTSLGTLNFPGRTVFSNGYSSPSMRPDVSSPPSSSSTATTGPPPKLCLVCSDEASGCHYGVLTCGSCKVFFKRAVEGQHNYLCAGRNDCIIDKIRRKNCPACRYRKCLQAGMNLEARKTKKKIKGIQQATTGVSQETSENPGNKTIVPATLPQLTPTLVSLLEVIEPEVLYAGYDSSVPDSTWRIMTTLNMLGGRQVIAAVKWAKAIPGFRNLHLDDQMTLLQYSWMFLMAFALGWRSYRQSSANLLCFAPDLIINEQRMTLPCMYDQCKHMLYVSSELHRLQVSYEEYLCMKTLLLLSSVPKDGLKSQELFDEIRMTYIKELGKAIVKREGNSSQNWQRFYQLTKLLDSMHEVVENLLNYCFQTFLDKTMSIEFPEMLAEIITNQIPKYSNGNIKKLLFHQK

[5] = test system: HEK-293T; assay: (§2) Antagonist activity at FXRalpha/RXRalpha expressed in HEK293T cells co-expressing GAL4 DBD assessed as inhibition of CDCA-induced transactivation after 18 hrs by luciferase reporter gene assay; assay type: functional, cell-based; conditions: Homo sapiens
Outline: (§3)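 FXR transactivation in HEK293T cells transiently transfected with pcDNA3.1-FXRα, pcDNA3.1-RXRα, pGL3-FXRE-Luc and pRL-SV40 Renilla vector. Medium was replaced 6 h after transfection with medium holding compound at varied concentrations, with or without 20 μM CDCA, for 18 h. Read-out was dual-luciferase. Three independent experiments.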

[6] = as §2; assay type: functional, cell-based; conditions: Homo sapiens, HEK-293T; outline: as §3
[7] = target: T2, Bile acid receptor (Homo sapiens); assay: Antagonist activity at human FXR in human HepG2 cells assessed as inhibition of CDCA induced BSEP gene expression at 5 to 40 uM after 24 hrs by RT-PCR analysis; assay type: functional, cell-based
Outline: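 HepG2 cells in 6-well plates were treated with varied concentrations of compound, with or without 100 μM CDCA, for 24 h. Total RNA was taken with TRIzol and cDNA made by reverse transcription. Cyp7A1, SHP, BSEP and SREBP1c mRNA were measured by quantitative RT-PCR and normalized to β-actin. Three independent experiments.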

## COc1cc(/C=C2\C(=O)N(c3cccc([N+](=O)[O-])c3)N=C2c2ccccc2)ccc1O
[1]
  Activity: Dose-dependent effect
[2]
  Activity: inactive
[3]
  inhibition: Dose-dependent effect
[4]
  inhibition: inactive
[5]
  inhibition: Dose-dependent effect
[6]
  IC50: 25.6 µM
[7]
  inhibition: Active
